Measured values: ChEMBL document CHEMBL3243919, “11,12-Secoprostaglandins. 3. 8-Alkylthio(sulfinyl and sulfonyl)-12-hydroxyalkanoic acids and related compounds” (J Med Chem, 1977)
Active and inactive are the calls of the source. The rule behind the calls is not given here.

Legend:
Mus musculus [1] = species: Mus musculus; assay: Binding affinity to prostanoid receptor in [8-14C]adenine-treated CD-1 mouse ovary assessed as increase in c-AMP production at 1 ug/ml after 30 mins by paper chromatographic analysis in presence of phosphodiesterase inhibitor theophylline relative to control; format: tissue-based; details: Female gonad
Procedure, shortened: (§1)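 Mouse ovaries, three per incubation (15-25 mg), preincubated 1 h at 37 °C with shaking in aerated Krebs-Ringer phosphate buffer pH 7.2 containing [8-14C]adenine. Theophylline and test compound (in Me2SO) were then added, with a further 30 min at 37 °C. Stopped with trichloroacetic acid, homogenized and centrifuged. [14C]-cAMP isolated, including paper chromatography. Result is fold increase over untreated ovaries.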

Mus musculus [2] = species: Mus musculus; assay: Binding affinity to prostanoid receptor in [8-14C]adenine-treated CD-1 mouse ovary assessed as increase in c-AMP production at 200 ug/ml after 30 mins by paper chromatographic analysis in presence of phosphodiesterase inhibitor theophylline relative to control; format: tissue-based; details: Female gonad; procedure, shortened: as §1
Mus musculus [3] = species: Mus musculus; assay: Binding affinity to prostanoid receptor in [8-14C]adenine-treated CD-1 mouse ovary assessed as increase in c-AMP production at 25 ug/ml after 30 mins by paper chromatographic analysis in presence of phosphodiesterase inhibitor theophylline relative to control; format: tissue-based; details: Female gonad; procedure, shortened: as §1
Mus musculus [4] = species: Mus musculus; assay: Binding affinity to prostanoid receptor in [8-14C]adenine-treated CD-1 mouse ovary assessed as increase in c-AMP production at 50 ug/ml after 30 mins by paper chromatographic analysis in presence of phosphodiesterase inhibitor theophylline relative to control; format: tissue-based; details: Female gonad; procedure, shortened: as §1
Mus musculus [5] = species: Mus musculus; assay: Binding affinity to prostanoid receptor in [8-14C]adenine-treated CD-1 mouse ovary assessed as increase in c-AMP production at 10 ug/ml after 30 mins by paper chromatographic analysis in presence of phosphodiesterase inhibitor theophylline relative to control; format: tissue-based; details: Female gonad; procedure, shortened: as §1
Mus musculus [6] = species: Mus musculus; assay: Binding affinity to prostanoid receptor in [8-14C]adenine-treated CD-1 mouse ovary assessed as increase in c-AMP production at 100 ug/ml after 30 mins by paper chromatographic analysis in presence of phosphodiesterase inhibitor theophylline relative to control; format: tissue-based; details: Female gonad; procedure, shortened: as §1
Rattus norvegicus [7] = species: Rattus norvegicus; assay: Binding affinity to prostanoid receptor in rat lipocytes assessed as compound equivalent to cold PGE1 in displacing [3H]-PGE1 from receptor after 60 mins; format: cell-based
Procedure, shortened: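 Test compound incubated with 0.4 ng [3H]-PGE1 and 125 µg rat lipocyte binding preparation for 60 min at 37 °C. Bound [3H]-PGE1 then measured. Three test concentrations, run in duplicate.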

Homo sapiens [8] = species: Homo sapiens; assay: Binding affinity to prostanoid receptor in [8-14C]adenine-treated human psoriatic skin slices assessed as increase in c-AMP production at 200 ug/ml after 30 mins by paper chromatographic analysis relative to control
Procedure, shortened: (§2)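 Psoriatic skin biopsied from patients off medication ≥48 h, under sc 1-2% lidocaine, and cut into 10-30 mg slices. Preincubated with [14C]adenine about 60 min at 22 °C, then 45 min at 37 °C, then 30 min at 37 °C with test compound. Stopped with TCA to 2.5%, then pulverized at -70 °C and homogenized. Supernatant [14C]-cAMP expressed as fold over unmedicated slices; average of four experiments.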

Canis familiaris = assay: Antisecretory activity in dog assessed as reduction of gastric acid release at 12.3 mg/kg, po; format: functional, organism-based; set-up: dose 12.3 mg/kg; details: Canis lupus familiaris, Stomach
Procedure, shortened: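 Given orally to dogs at 12.3 mg/kg; gastric acid antisecretory effect assessed.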

[9] = target: T1, 15-hydroxyprostaglandin dehydrogenase [NAD(+)] (Homo sapiens, UniProt P15428); assay: Metabolic stability of the compound assessed as 15-hydroxyprostanoid dehydrogenase (unknown origin)-mediated metabolite formation; format: ADME
T1 sequence (P15428 whole entry): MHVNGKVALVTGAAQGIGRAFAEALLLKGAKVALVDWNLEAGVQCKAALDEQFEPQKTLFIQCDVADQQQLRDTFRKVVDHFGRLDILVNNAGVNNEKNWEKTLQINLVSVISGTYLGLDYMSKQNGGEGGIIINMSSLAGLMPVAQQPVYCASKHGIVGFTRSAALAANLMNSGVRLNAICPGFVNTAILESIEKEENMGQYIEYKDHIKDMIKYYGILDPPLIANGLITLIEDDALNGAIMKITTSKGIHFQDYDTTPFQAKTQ

Lymphocyte [10] = assay: Inhibition of antigen-induced lymphocyte (unknown origin) transformation at 10 ug/mL relative to control; format: functional
Mus musculus [11] = species: Mus musculus; assay: Binding affinity to prostanoid receptor in [8-14C]adenine-treated CD-1 mouse ovary assessed as increase in c-AMP production at 0.1 ug/ml after 30 mins by paper chromatographic analysis in presence of phosphodiesterase inhibitor theophylline relative to control; format: tissue-based; details: Female gonad; procedure, shortened: as §1
Rattus norvegicus [12] = assay: Antihypertensive activity in spontaneous hypertensive rat model up to 40 mg/kg, po; format: functional, organism-based; set-up: dose 40 mg/kg
Procedure, shortened: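 Spontaneously hypertensive rats dosed po at up to 40 mg/kg; antihypertensive effect assessed.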

Lymphocyte [13] = assay: Inhibition of antigen-induced lymphocyte (unknown origin) transformation at 1 ug/mL relative to control; format: functional
Homo sapiens [14] = species: Homo sapiens; assay: Binding affinity to prostanoid receptor in [8-14C]adenine-treated human psoriatic skin slices assessed as increase in c-AMP production at 25 ug/ml after 30 mins by paper chromatographic analysis relative to control; procedure, shortened: as §2
Homo sapiens [15] = species: Homo sapiens; assay: Binding affinity to prostanoid receptor in [8-14C]adenine-treated human psoriatic skin slices assessed as increase in c-AMP production at 50 ug/ml after 30 mins by paper chromatographic analysis relative to control; procedure, shortened: as §2
Homo sapiens [16] = species: Homo sapiens; assay: Binding affinity to prostanoid receptor in [8-14C]adenine-treated human psoriatic skin slices assessed as increase in c-AMP production at 100 ug/ml after 30 mins by paper chromatographic analysis relative to control; procedure, shortened: as §2
Mus musculus [17] = species: Mus musculus; assay: Binding affinity to prostanoid receptor in [8-14C]adenine-treated CD-1 mouse ovary assessed as increase in c-AMP production at 0.05 ug/ml after 30 mins by paper chromatographic analysis in presence of phosphodiesterase inhibitor theophylline relative to control; format: tissue-based; details: Female gonad; procedure, shortened: as §1
Homo sapiens [18] = species: Homo sapiens; assay: Binding affinity to prostanoid receptor in [8-14C]adenine-treated human psoriatic skin slices assessed as increase in c-AMP production at 10 ug/ml after 30 mins by paper chromatographic analysis relative to control; procedure, shortened: as §2
Mus musculus [19] = species: Mus musculus; assay: Binding affinity to prostanoid receptor in [8-14C]adenine-treated CD-1 mouse ovary assessed as increase in c-AMP production at 0.01 ug/ml after 30 mins by paper chromatographic analysis in presence of phosphodiesterase inhibitor theophylline relative to control; format: tissue-based; details: Female gonad; procedure, shortened: as §1

Row | SMILES | fold change (FC) (Mus musculus [1]) | fold change (FC) (Mus musculus [3]) | fold change (FC) (Mus musculus [5]) | fold change (FC) (Mus musculus [6]) | INH (Rattus norvegicus [7]) | further results
1 | CCCCCC(O)CCCC(CCCCCCC(=O)O)C(C)=O (stereo not drawn) | 2 | 14 | 11 | 23 | 1700 ngequiv | fold change (FC) (Mus musculus [2]): 16; fold change (FC) (Mus musculus [4]): 16
2 | CCCCC[C@H](O)CC[C@H]1CCC(=O)[C@@H]1CCCCCCC(=O)O | 10 | 26 | 25 |  | 10 ngequiv | fold change (FC) (Mus musculus [4]): 19
3 | CS(=O)(=O)C(CCCCCCC(=O)O)CCCC(O)COc1ccc(F)cc1 (stereo not drawn) | 1 | 23 |  | 27 | 1.11 µgequiv | 
4 | CCCCCC(O)CCCC(CCCCCCC(=O)O)S(C)(=O)=O (mixture of isomers) | 14 | 27 | 24 | 38 | 0.67 µgequiv | fold change (FC) (Homo sapiens [8]): 2.7; Activity (Canis familiaris): inactive; Stability [9]: Stable; inhibition at 10 µg/mL (Lymphocyte [10]): 88%; fold change (FC) (Mus musculus [11]): 2; Activity (Rattus norvegicus [12]): inactive; inhibition at 1 µg/mL (Lymphocyte [13]): 30%; fold change (FC) (Homo sapiens [14]): 2.5; fold change (FC) (Homo sapiens [15]): 3.4; fold change (FC) (Homo sapiens [16]): 3.5
5 | CCCCCC(O)CCCC(CCCCCCC(=O)O)S(=O)(=O)CCO (mixture of isomers) | 0.7 | 2 |  | 10 |  | 
6 | CCCCCC(O)CCCC(CCCCCCC(=O)O)SC (mixture of isomers) | 2.5 | 35 |  | 24 | 0.77 µgequiv | 
7 | CCCCCC(O)CCCC(CCCCCCC(=O)O)SCCO (mixture of isomers) | 1.5 | 4 |  | 14 |  | 
8 | CCCCCC(O)CCCC(CCCCCCC(=O)O)[S+](C)[O-] (mixture of isomers) | 4 | 40 |  | 57 | 7.14 µgequiv | 
9 | CCCCCC(O)CCCCCS(=O)(=O)CCCCCCCC(=O)O (racemic) |  | 0.5 |  | 1 |  | 
10 | CCCCC[C@H](O)/C=C/[C@H]1[C@H](O)CC(=O)[C@@H]1CCCCCCC(=O)O [ALPROSTADIL] | 54 |  |  |  |  | fold change (FC) (Mus musculus [17]): 29; inhibition at 10 µg/mL (Lymphocyte [10]): 82%; fold change (FC) (Mus musculus [11]): 25; fold change (FC) (Homo sapiens [18]): 10; fold change (FC) (Mus musculus [19]): 8
